Measurements: article PMC10357458 (ACS Omega, 2023)

Tested on: CAIX-positive SK-RC-52 cells
Assay: Cellular binding, flow cytometry and confocal microscopy on CAIX-positive cells
Type: cell-based, human
Settings: fluorescent derivatives, 100 nM, 30 min
Procedure, shortened: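 SK-RC-52 human renal carcinoma cells were grown in RPMI with 10% FCS and 1% antibiotic-antimycotic at 37 °C, 5% CO₂, and split 1:6 with 0.05% trypsin-EDTA. For confocal imaging, cells were seeded at 10^4 per chamber well in RPMI with 10% FBS and 10 mM HEPES, then grown overnight. Fluorescein-labelled test compounds were imaged with DAPI-stained nuclei. Acetazolamide-fluorescein was the positive control and untargeted fluorescein the negative control.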

Structure (SMILES): CC(=O)Nc1nnc(S(N)(=O)=O)s1 [AAZ, acetazolamide]
- binding to CAIX on the surface of SK-RC-52 cells: accumulated on the surface
